How the values were obtained:
[1] = molecular target: T1, Sodium/iodide cotransporter (Rattus norvegicus, UniProt Q63008); experiment: inhibition of sodium iodide symporter in rat FRTL5 cells after 1 hr by arsenic/cerium titration assay; assay type: cell-based, FRTL-5
T1 sequence (Q63008 whole entry): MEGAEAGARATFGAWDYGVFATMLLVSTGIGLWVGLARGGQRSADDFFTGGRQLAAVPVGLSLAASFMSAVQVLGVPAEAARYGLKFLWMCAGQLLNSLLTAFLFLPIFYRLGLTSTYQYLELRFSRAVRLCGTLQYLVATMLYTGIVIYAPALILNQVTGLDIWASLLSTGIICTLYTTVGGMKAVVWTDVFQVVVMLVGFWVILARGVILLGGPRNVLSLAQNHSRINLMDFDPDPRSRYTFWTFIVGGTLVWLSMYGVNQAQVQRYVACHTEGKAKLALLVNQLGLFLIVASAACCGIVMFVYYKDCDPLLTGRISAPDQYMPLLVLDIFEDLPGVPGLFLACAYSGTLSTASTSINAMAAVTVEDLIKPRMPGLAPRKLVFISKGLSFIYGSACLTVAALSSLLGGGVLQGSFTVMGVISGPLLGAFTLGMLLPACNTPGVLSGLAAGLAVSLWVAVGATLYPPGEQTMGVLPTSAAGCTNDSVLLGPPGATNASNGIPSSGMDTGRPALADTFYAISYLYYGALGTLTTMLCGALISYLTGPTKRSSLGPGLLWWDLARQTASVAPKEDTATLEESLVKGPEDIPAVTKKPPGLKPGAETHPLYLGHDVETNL
In short: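 Iodide entrapment measured in FRTL5 cells after 1 h incubation at 20 ± 1 °C. Supernatant removed, then cellular iodide read at once by a modified non-radioactive As/Ce Sandell–Kolthoff reaction against iodide standards. DMSO stocks 20 mM; NaClO₄ and a reference inhibitor on every plate as controls. Racemates tested. IC₅₀ from a four-parameter Hill fit, averaged over ≥2 independent experiments.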

FRTL-5 = experiment: Cytotoxicity against rat FRTL5 cells at 1 uM after 24 hrs by MTT assay; assay type: cell-based; details: frtl-5, 24 h
In short: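 Rat FRTL5 thyroid cells at about 50% confluence, given a single compound concentration for 24 h. MTT added (1.2 mg/mL), then 3 h at 37 °C and absorbance read at 570 nm to score viability. Ouabain run as assay control at eight concentrations.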

| SMILES | IC50 [1] [nM] | Activity (FRTL-5) |
| --- | --- | --- |
| COc1ccc(COC(=O)C2=C(C)NC(=O)NC2c2ccccc2)cc1 (configuration not stated) | 89 | – |
| COc1ccc(COC(=O)C2=C(C)N(C)C(=O)N(C)C2c2ccco2)cc1OC (configuration not stated) | 65 | Non-toxic |
| CC1=C(C(=O)OCc2ccc3c(c2)OCO3)C(c2ccco2)NC(=O)N1 (configuration not stated) | – | Non-toxic |
| CC1=C(C(=O)OCc2ccc3c(c2)OCO3)C(c2ccco2)NC(=O)N1C (configuration not stated) | – | Non-toxic |
| CC1=C(C(=O)OCc2ccc3c(c2)OCO3)C(c2ccco2)N(C)C(=O)N1C (configuration not stated) | – | Non-toxic |
| COc1ccc(COC(=O)C2=C(C)NC(=O)N[C@@H]2c2ccccc2)cc1 | 70 | – |
| COc1ccc(COC(=O)C2=C(C)NC(=O)N[C@H]2c2ccccc2)cc1 | 1500 | – |
| COc1ccc(COC(=O)C2=C(C)NC(=O)N[C@@H]2c2ccco2)cc1 | 630 | – |
| COc1ccc(COC(=O)C2=C(C)NC(=O)N[C@H]2c2ccco2)cc1 | 14000 | – |
| CC1=C(C(=O)OCc2ccc3c(c2)OCO3)[C@@H](c2ccco2)N(C)C(=O)N1C | 0.7 | – |
| CC1=C(C(=O)OCc2ccc3c(c2)OCO3)[C@H](c2ccco2)N(C)C(=O)N1C | 630 | – |
| COc1ccc(COC(=O)C2=C(C)NC(=O)NC2c2ccco2)cc1 (configuration not stated) | – | Non-toxic |
| COc1ccc(COC(=O)C2=C(C)N(C)C(=O)NC2c2ccco2)cc1 (configuration not stated) | – | Non-toxic |
| COc1ccc(COC(=O)C2=C(C)N(C)C(=O)N(C)C2c2ccco2)cc1 (configuration not stated) | – | Non-toxic |
| COc1cccc(COC(=O)C2=C(C)NC(=O)NC2c2ccco2)c1 (configuration not stated) | – | Non-toxic |
| COc1cccc(COC(=O)C2=C(C)N(C)C(=O)NC2c2ccco2)c1 (configuration not stated) | – | Non-toxic |
| COc1cccc(COC(=O)C2=C(C)N(C)C(=O)N(C)C2c2ccco2)c1 (configuration not stated) | – | Non-toxic |
| COc1ccc(COC(=O)C2=C(C)NC(=O)NC2c2ccco2)cc1OC (configuration not stated) | 400 | Non-toxic |
| COc1ccc(COC(=O)C2=C(C)N(C)C(=O)NC2c2ccco2)cc1OC (configuration not stated) | 1000 | Non-toxic |

Reference: ChEMBL document CHEMBL2331132, “Synthesis, evaluation and absolute configuration assignment of novel dihydropyrimidin-2-ones as picomolar sodium iodide symporter inhibitors” (Eur J Med Chem, 2013)
